Data from ChEMBL document CHEMBL4196194, “De Novo Design of α-Helical Lipopeptides Targeting Viral Fusion Proteins: A Promising Strategy for Relatively Broad-Spectrum Antiviral Drug Discovery” (J Med Chem, 2018).
Active and inactive are the calls of the source. The calls are words filed in the database; no cut-off is given here. Where a SMILES comes first, the peptide text is derived from it. [ ]: non-standard residue; d: D form. The star is where a group is joined. Palmitoyl = CCCCCCCCCCCCCCCC(=O)*; βAla = NCCC(=O)O

Experiments:
[1] = Cytotoxicity in human HuH7 cells assessed as reduction in cell viability incubated for 48 hrs by CCK8 assay; format: cell-based, Huh-7
Summary of the method: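 Huh-7 cells (1 × 10^5 cells/mL suspension seeded) grown 12 h at 37 °C, 5% CO2, then serially diluted peptide added for 48 h; untreated blank and Triton X-100 controls. CCK-8 added for 2 h, absorbance at 450 nm.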

[2] = Inhibition of MERS-CoV spike protein-mediated cell-cell fusion in 293T/MERS/EGPF cells assessed as reduction in cell fusion incubated for 4 hrs by inverted fluorescence microscopy; format: cell-based, Middle East respiratory syndrome-related coronavirus
Summary of the method: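 Huh-7 cells expressing DPP4 plated 5 × 10^4/well, 5 h at 37 °C; serially diluted peptide added, then 293T cells carrying MERS-CoV S and EGFP (or EGFP-only control cells), 1 × 10^4/well. After 4 h coculture at 37 °C, fused and unfused effector cells counted by fluorescence microscopy.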

Influenza A virus [3] = experiment: Antiviral activity against Influenza A virus (A/Puerto Rico/8/1934(H1N1)) infected in HEK293T cells assessed as inhibition of viral replicon activity up to 20 uM incubated for 30 hrs by dual-Glo luciferase assay; format: functional, organism-based
Summary of the method: (§1)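 HEK293T cells (2.5 × 10^4/well) transfected with plasmids for NP, PB1, PB2, PA plus p0LN-S-Luc firefly and pRL-SV40 Renilla reporters; serially diluted compound added 6 h post-transfection, luciferase read after 30 h by Dual-Glo. Activity = firefly/Renilla ratio; % inhibition normalized to positive and negative controls, curve-fitted; three independent measurements.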

Influenza A virus [4] = experiment: Antiviral activity against influenza A virus Hong Kong/8/1968(H3N2) infected in HEK293T cells assessed as inhibition of viral replicon activity up to 20 uM incubated for 30 hrs by dual-Glo luciferase assay; format: functional, organism-based; summary of the method: as §1
[5] = Cytotoxicity in MDCK cells assessed as reduction in cell viability incubated for 72 hrs by cell-titer-Glo cell viability assay; format: cell-based, Canis lupus familiaris; conditions: dog
Influenza A virus [6] = experiment: Antiviral activity against influenza A virus Hong Kong/8/1968(H3N2) infected in HEK293T cells assessed as inhibition of viral replicon activity incubated for 30 hrs by dual-Glo luciferase assay; format: functional, organism-based; conditions: HEK-293T; summary of the method: as §1
Influenza A virus [7] = experiment: Antiviral activity against Influenza A virus (A/Puerto Rico/8/1934(H1N1)) infected in HEK293T cells assessed as inhibition of viral replicon activity incubated for 30 hrs by dual-Glo luciferase assay; format: functional, organism-based; conditions: HEK-293T; summary of the method: as §1
Influenza A virus [8] = experiment: Antiviral activity against influenza A virus assessed as inhibition of viral replicon activity up to 100 uM incubated for 30 hrs by firefly luciferase reporter gene assay; format: functional, organism-based; summary of the method: as §1
Influenza A virus [9] = experiment: Inhibition of influenza A virus infected in MDCK cells assessed as inhibition of viral load treated with compound at 0 to 10 hrs post-infection by RT-qPCR method based time of addition assay; format: functional
Summary of the method: (§2)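 MDCK cells (2.0 × 10^5/well) washed with PBS, virus adsorbed (MOI 0.05) 60 min at 4 °C, washed, then compound present only during 0–10, 0–2, 2–5, 5–8 or 8–10 h postinfection; cultured in fresh medium to 10 h, total RNA extracted, viral load by absolute one-step RT-qPCR; triplicate, versus PBS control.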

Influenza A virus [10] = experiment: Inhibition of influenza A virus infected in MDCK cells assessed as inhibition of viral load treated with compound at 0 to 2 hrs post-infection by RT-qPCR method based time of addition assay; format: functional; summary of the method: as §2
Influenza A virus [11] = conditions: Hong Kong/8/1968(H3N2), 0.1 to 1000 uM
Influenza A virus [12] = conditions: A/Puerto Rico/8/1934(H1N1), 0.1 to 1000 uM
Influenza A virus [13] = experiment: Inhibition of influenza A virus infected in MDCK cells assessed as inhibition of viral load treated with compound at 5 to 8 hrs post-infection by RT-qPCR method based time of addition assay; format: functional, organism-based; summary of the method: as §2
Influenza A virus [14] = experiment: Inhibition of influenza A virus infected in MDCK cells assessed as inhibition of viral load treated with compound at 2 to 5 hrs post-infection by RT-qPCR method based time of addition assay; format: functional, organism-based; summary of the method: as §2
Influenza A virus [15] = experiment: Antiviral activity against influenza A virus assessed as inhibition of viral replicon activity incubated for 30 hrs by firefly luciferase reporter gene assay; format: functional, organism-based; summary of the method: as §1

SMILES: CC[C@H](C)[C@H](NC(=O)[C@H](Cc1ccc(O)cc1)NC(=O)[C@H](CO)NC(=O)[C@H](CCC(=O)O)NC(=O)[C@H](CCC(=O)O)NC(=O)[C@H](CC(C)C)NC(=O)[C@H](CCCCN)NC(=O)[C@H](CCCCN)NC(=O)[C@@H](NC(=O)[C@@H](NC(=O)[C@H](CCC(=O)O)NC(=O)[C@H](CCC(=O)O)NC(=O)[C@H](CC(C)C)NC(=O)[C@H](CCCCN)NC(=O)[C@H](CCCCN)NC(=O)[C@H](CCSC)NC(=O)[C@H](CCC(=O)O)NC(=O)[C@H](Cc1ccc(O)cc1)NC(=O)[C@H](CCC(=O)O)NC(=O)[C@H](CC(C)C)NC(=O)[C@H](CC(=O)O)NC(=O)[C@H](CC(C)C)NC(=O)[C@H](CC(C)C)NC(=O)[C@@H](NC(=O)[C@@H](NC(=O)[C@H](CC(N)=O)NC(=O)[C@@H](NC(=O)[C@H](CCC(N)=O)NC(=O)[C@@H](NC(=O)[C@H](CC(C)C)NC(=O)[C@H](CO)NC(C)=O)[C@@H](C)O)[C@@H](C)CC)[C@@H](C)O)[C@@H](C)O)C(C)C)C(C)C)C(=O)N[C@@H](CC(=O)O)C(=O)N[C@@H](CC(C)C)C(=O)N[C@@H](CCCCN)C(=O)N[C@@H](CCC(=O)O)C(=O)N[C@@H](CC(C)C)C(N)=O
- CC50 at 48 h [1]: > 100 µM
- EC50 [2]: 0.15 µM
- Activity (Influenza A virus [3]): inactive
- Activity (Influenza A virus [4]): inactive

SMILES: CCCCCCCCCCCCCCCC(=O)NCCCC[C@H](NC(=O)CCNC(=O)[C@H](CCCCN)NC(=O)[C@H](CCCCN)NC(=O)[C@H](CO)NC(=O)[C@@H](NC(=O)[C@H](CCC(=O)O)NC(=O)[C@H](CCC(=O)O)NC(=O)[C@@H](NC(=O)[C@H](CCCCN)NC(=O)[C@H](CCCCN)NC(=O)[C@H](CO)NC(=O)[C@@H](NC(=O)[C@H](CCC(=O)O)NC(=O)[C@H](CCC(=O)O)NC(=O)[C@@H](NC(=O)[C@H](CCCCN)NC(=O)[C@H](CCCCN)NC(=O)[C@H](CO)NC(=O)[C@@H](NC(=O)[C@H](CCC(=O)O)NC(=O)[C@H](CCC(=O)O)NC(=O)[C@@H](NC(=O)[C@H](CCCCN)NC(=O)[C@H](CCCCN)NC(=O)[C@H](CO)NC(=O)[C@@H](NC(=O)[C@H](CCC(=O)O)NC(=O)[C@H](CCC(=O)O)NC(=O)[C@@H](NC(=O)[C@H](CCCCN)NC(=O)[C@H](CCCCN)NC(=O)[C@H](CO)NC(=O)[C@@H](NC(=O)[C@H](CCC(=O)O)NC(=O)[C@H](CCC(=O)O)NC(=O)[C@@H](NC(C)=O)[C@@H](C)CC)[C@@H](C)CC)[C@@H](C)CC)[C@@H](C)CC)[C@@H](C)CC)[C@@H](C)CC)[C@@H](C)CC)[C@@H](C)CC)[C@@H](C)CC)[C@@H](C)CC)C(N)=O (Ac-IEEISKKIEEISKKIEEISKKIEEISKKIEEISKK[βAla]K(Palmitoyl)-NH2)
- CC50 at 72 h [5]: > 100 µM

SMILES: CCOC(=O)C1=C[C@@H](OC(CC)CC)[C@H](NC(C)=O)[C@@H](N)C1 [OSELTAMIVIR]
- EC50 (Influenza A virus [6]): 0.01 µM
- EC50 (Influenza A virus [7]): 1.48 µM
- CC50 at 72 h [5]: > 100 µM
- inhibition (Influenza A virus [8]): inactive

SMILES: NC(=O)c1nc(F)cnc1O
- inhibition (Influenza A virus [9]): Active
- inhibition (Influenza A virus [10]): Active
- inhibition (Influenza A virus [11]): inactive
- inhibition (Influenza A virus [12]): inactive
- inhibition (Influenza A virus [13]): Active
- inhibition (Influenza A virus [14]): Active
- IC50 (Influenza A virus [15]): 26.2 µM
- inhibition (Influenza A virus [15]): Dose-dependent effect
